The values below come from ChEMBL document CHEMBL1139082, “A potent and orally active HIV-1 integrase inhibitor” (Bioorg Med Chem Lett, 2007).

Molecules are shown by their SMILES. pIC50: −log10 of the molar value. Values after ≈ are worked out from the molar mass of the structure shown. Active and inactive are the calls of the source. No cut-off for these calls is given here.

Data set [1] deals with Plasma. Description: Fraction unbound in human plasma after 30 mins by ultracentrifugation method. Format: ADME, cell-free. To be noted: 0.5 h. Summed up:
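14C-labelled compound was spiked into human plasma (pH 7.4) at final 1, 5 and 20 µM and incubated 30 min at 37 °C. Ultracentrifugation at 180,000g, 37 °C, overnight (~18 h). Supernatant aliquots were counted by liquid scintillation with quench correction; fu (%) = dpm in protein-free fraction / dpm in original plasma × 100.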

The target of data set [2] is Human immunodeficiency virus type 1 integrase (Human immunodeficiency virus 1, UniProt Q7ZJM1). Description: Inhibition of HIV1 recombinant integrase catalyzed strand transfer activity.
Chain of Human immunodeficiency virus type 1 integrase (Q7ZJM1 whole entry): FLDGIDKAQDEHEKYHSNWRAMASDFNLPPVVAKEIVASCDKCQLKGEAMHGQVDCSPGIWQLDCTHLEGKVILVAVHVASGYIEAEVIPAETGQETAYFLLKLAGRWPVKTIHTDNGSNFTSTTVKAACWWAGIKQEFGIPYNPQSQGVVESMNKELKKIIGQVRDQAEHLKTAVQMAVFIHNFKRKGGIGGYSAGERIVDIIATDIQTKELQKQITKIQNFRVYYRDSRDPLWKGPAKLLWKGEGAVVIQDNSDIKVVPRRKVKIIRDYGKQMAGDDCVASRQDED
The species entered for data set [3] is Homo sapiens. Description: Protein binding in human plasma by ultrafiltration method. To be noted: read-out: PB (converted).
Data set [4] can be described thus: Partition coefficient, log P at pH 7.4. Format: physicochemical. To be noted: octanol/water. Summed up: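 Octanol/buffer partition measured by HPLC at each compound's maximum absorbance. Log P = log[(octanol area × octanol dilution)/(buffer area × buffer dilution)].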
The test system of data set [5] is Human immunodeficiency virus 1. Description: Antiviral activity against HIV1 3B in MT4 cells assessed as decrease in HIV1 p24 core antigen in presence of normal human serum. Format: functional. To be noted: Human immunodeficiency virus 1, 3B. The method, boiled down:
(§1)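 MT-4 human T-lymphoid cells infected with HIV-1 IIIb, cultured with increasing inhibitor concentrations; readout is the decrease in p24 core antigen. IC95 is the concentration giving 95% inhibition of viral growth versus control. Line 1 used 10% fetal bovine serum; line 2 used 50% normal human serum. n ≥ 2; lower limit ~7 nM; SD ~2-fold.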

Data set [6] relates to Human immunodeficiency virus 1. The data set can be described thus: Antiviral activity against HIV1 3B in MT4 cells assessed as decrease in HIV1 p24 core antigen in presence of FBS. The class given is functional. To be noted: Human immunodeficiency virus 1, 3B. Summed up:
as §1

The nature of data set [7]: Half life in rhesus monkey at 1 mg/kg, iv. The class given is ADME, organism-based, Macaca mulatta. Further details: dose 1 mg/kg, route intravenous. To be noted: in vivo. Summed up:
(§2)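 Dog and rhesus monkeys were given sodium salt intravenously at 1 mg/kg, dissolved in DMSO. Half-life (h) and clearance (mL/min/kg) were derived from plasma concentrations after iv dosing.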

The test system of data set [8] is Human immunodeficiency virus 1. The data set can be described thus: Antiviral activity against HIV1 with integrase […] mutant. Format: functional, organism-based. The method, boiled down: (§3)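 HIV-1 carrying site-directed integrase mutations (mutations first seen in serial cell-culture passage under integrase inhibitors) tested in cell culture. Activity is expressed as fold loss in efficacy relative to wild-type virus.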

Data set [9] in a line: Half life in rat at 2 mg/kg, iv. Also on record: dose 2 mg/kg, route intravenous. The class given is ADME, organism-based. To be noted: in vivo. The method, boiled down: (§4)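 Rats received the sodium salt intravenously at 2 mg/kg, dissolved in DMSO. Half-life (h) and clearance (mL/min/kg) were derived after iv administration.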
For data set [10], the system named is Human immunodeficiency virus 1. Description: Antiviral activity against HIV1 with integrase T66l/S153Y mutant. The class given is functional, organism-based. Summed up:
as §3

The subject of data set [11] is Human immunodeficiency virus 1. The data set can be described thus: Antiviral activity against HIV1 with integrase V151l mutant. Format: functional, organism-based. The method, boiled down:
as §3

The nature of data set [12]: Oral bioavailability in rat at 10 mg/kg. To be noted: in vivo. The class given is ADME, organism-based. The method, boiled down:
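Sodium salt was ground and given orally to rats at 10 mg/kg as a 1% aqueous methylcellulose solution/suspension. Percent bioavailability was taken after oral administration.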

Data set [13] in a line: Clearance in dog at 1 mg/kg, iv. Format: ADME, organism-based, Canis lupus familiaris. Also on record: dose 1 mg/kg, route intravenous. To be noted: in vivo. Summed up:
as §2

Data set [14] can be described thus: Oral bioavailability in dog at 1 mg/kg. Format: ADME, organism-based, Canis lupus familiaris. To be noted: in vivo. The method, boiled down: (§5)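 Sodium salt was ground and given orally at 1 mg/kg to dogs and rhesus monkeys as a 0.5% aqueous methylcellulose suspension. Percent bioavailability was taken after oral administration.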
Data set [15] relates to Human immunodeficiency virus 1. Description: Antiviral activity against HIV1 with integrase T66l/M154l mutant. The class given is functional, organism-based. The method, boiled down: as §3
A short description of data set [16]: Clearance in rat at 2 mg/kg, iv. Format: ADME, organism-based. To be noted: in vivo. Further details: dose 2 mg/kg, route intravenous. Summed up:
as §4

A short description of data set [17]: Oral bioavailability in rhesus monkey at 1 mg/kg. The class given is ADME, organism-based, Macaca mulatta. To be noted: in vivo. Summed up:
as §5

In data set [18] the test system is Human immunodeficiency virus 1. The data set can be described thus: Antiviral activity against HIV1 with integrase T125K mutant. The class given is functional, organism-based. The method, boiled down:
as §3

Data set [19] is described as follows: Half life in dog at 1 mg/kg, iv. Format: ADME, organism-based, Canis lupus familiaris. Further details: dose 1 mg/kg, route intravenous. To be noted: in vivo. The method, boiled down:
as §2

The nature of data set [20]: Clearance in rhesus monkey at 1 mg/kg, iv. Further details: dose 1 mg/kg, route intravenous. To be noted: in vivo. Format: ADME, organism-based, Macaca mulatta. Summed up: as §2
Data set [21] can be described thus: Solubility at pH 7.4 by equilibrium solubility assay. Format: physicochemical. To be noted: buffer. Summed up:
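Crystalline drug was suspended in 10 mM sodium phosphate, pH 7.4, and equilibrated at room temperature for 5 days. Aliquots were centrifuged 15,000 rpm for 15 min. Solution concentration was measured by HPLC at days 2 and 5 and taken as solubility.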

In data set [22] the test system is Human immunodeficiency virus 1. The data set can be described thus: Antiviral activity against HIV1 with integrase N155S mutant. Format: functional, organism-based. The method, boiled down:
as §3

Data set [23] relates to Human immunodeficiency virus 1. The data set can be described thus: Antiviral activity against HIV1 with integrase F121Y mutant. Format: functional, organism-based. Summed up:
as §3

Consider `CNC(=O)c1cc(F)ccc1CN[14C](=O)c1nc(N2CCCCS2(=O)=O)c2cccnc2c1O`, for which, in data set [1], the Activity worked out at 15%.

With `CNC(=O)c1cc(F)ccc1CNC(=O)c1ncc2cccnc2c1O`, in data set [2], the pIC50 is 7.29. In addition, the fraction unbound in data set [3] was 0.02. Moreover, the logD in data set [4] came to 1.4. The IC95 in data set [5] turned out to be 1040 nM.

As to `CNS(=O)(=O)c1cc(F)ccc1CNC(=O)c1nc(N2CCCCS2(=O)=O)c2cccnc2c1O`, the pIC50 in [2] was 7.35. Moreover, in data set [3], the fraction unbound was 0.01. Moreover, the logD in [4] is 1.9. The IC95 is less than 8 nM in [6] and 125 nM in data set [5].

As to `CNC(=O)Cc1ccccc1CNC(=O)c1nc(N2CCCCS2(=O)=O)c2cccnc2c1O`, the pIC50 in data set [2] is 8.15. In addition, the fraction unbound in data set [3] was 0.08. Also, the pH-dependent lipophilicity (logD) in [4] came out at 1. In addition, the IC95 in data set [6] was 109 nM; in [5], 438 nM.

As to `CN(C)C(=O)Cc1ccccc1CNC(=O)c1nc(N2CCCCS2(=O)=O)c2cccnc2c1O`, in [2], the pIC50 was 7.85. Also, in [3], the fraction unbound is 0.06. Besides, the logD in [4] was 1. Moreover, the IC95 was determined as 167 nM in data set [6] and 1000 nM in data set [5].

As for `O=C(NCc1ccc(F)cc1)c1nc(N2CCCCS2(=O)=O)c2cccnc2c1O`, the half-life in [7] was 0.7 h; in data set [9] it was 1.2 h; in data set [19], 2.9 h. The outcome in data set [8], in [10], in [11], in [15], in data set [18] and in data set [22] was Active. Moreover, the outcome in data set [23] was Active. Moreover, the values for the bioavailability in data set [12], in [14] and in data set [17] were 41%, 24% and 51%, respectively. Also, the values for the clearance in data set [13], in data set [16] and in [20] were 2 mL/min/kg, 2.8 mL/min/kg and 6.6 mL/min/kg, respectively. For the same compound, the logD in data set [4] was 2.1. For the same compound, the IC95 was 15 nM in data set [6] and 102 nM in [5]. In addition, the Solubility in data set [21] is 0.21 µg/mL (≈ 0.488 µM).

On to `O=C(NCc1ccccc1)c1nc(N2CCCCS2(=O)=O)c2cccnc2c1O`, for which the pIC50 in data set [2] was 8.00. The compound further displayed a logD in [4] of 1.9. The IC95 in [6] turned out to be 125 nM; in data set [5], 1000 nM.

Take `CN(C)S(=O)(=O)c1cc(F)ccc1CNC(=O)c1nc(N2CCCCS2(=O)=O)c2cccnc2c1O`: the pIC50 in data set [2] was 7.52. The fraction unbound in data set [3] was 0.03. Further, the logD in data set [4] amounted to 1.9. Further, the figures for the IC95 in data set [6] and in [5] were 16 nM and 94 nM, respectively.

Consider `CNC(=O)c1cc(F)ccc1CNC(=O)c1nc(N2CCCCS2(=O)=O)c2cccnc2c1O`, for which the half-life in data set [7] is 1.4 h; in data set [9], 1.2 h; in [19], 1.8 h. The result in data set [8], in [10], in data set [11], in data set [15], in data set [18] and in [22] was Active. Moreover, in [23], the result was Active. Also, the pIC50 in [2] was 8.00. The fraction unbound in data set [3] is 0.08. Further, the figures for the bioavailability in [12], in data set [14] and in data set [17] were 45%, 65% and 23%, respectively. Also, the clearance in [13] was 2.8 mL/min/kg; in data set [16], 8.6 mL/min/kg; in data set [20], 18.3 mL/min/kg. Also, the logD in data set [4] worked out at 1.6. Further, the IC95 in data set [6] is 7 nM; in data set [5] it was 16 nM. In [21], this compound displayed a solubility (thermodynamic) of 2.3 µg/mL (≈ 4.72 µM).

`O=[14C](NCc1ccc(F)cc1)c1nc(N2CCCCS2(=O)=O)c2cccnc2c1O` registered an Activity in [1] of 1.5%.

As for `CN(C)C(=O)c1cc(F)ccc1CNC(=O)c1nc(N2CCCCS2(=O)=O)c2cccnc2c1O`, in data set [2], the pIC50 is 6.96. In data set [3], the fraction unbound is 0.1. The logD in [4] is 1. In addition, the IC95 in [6] turned out to be 23 nM; in data set [5] it was 63 nM.

In the case of `O=C(NCc1ccc(F)cc1)c1ncc2cccnc2c1O`, the fraction unbound in data set [3] was 0.01. Besides, the logD in data set [4] is 2.4. Further, the IC95 in data set [5] stood at 5000 nM.
